Source: ChEMBL document CHEMBL4689842, “EUbOPEN Chemogenomics Library wave 1” (2021)
“And” between values parts separate entries of the source, which are not always exact repeats. Equal entries are not always repeated.

Test system: U2OS
Test: Multiplex assay against U2OS
Assay type: toxicity, cell-based
Details: human
How it was run: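 With compound added, live cells were imaged on a CQ1 microscope at 37°C and 5% CO2; staining with Hoechst33342, BioTracker Green Microtubule Cytoskeleton Dye, MitoTracker Red and Annexin V Alexa Fluor 680 had been done at seeding. The CellPathfinder machine-learning gating scheme split cells into Hoechst high-intensity objects or normal cells, normal cells into healthy, pyknosed or fragmented nuclei, and pyknosed cells into mitotic or apoptotic. The tubulin, mitochondrial-mass and membrane-permeability phenotypes are per cents of healthy-nucleus cells.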

[1] = 12 h, 1 µM, compound concentration 1 uM, replicate 1
[2] = 12 h, 1 µM, compound concentration 1 uM, replicate 2
[3] = 12 h, 10 µM, compound concentration 10 uM, replicate 1
[4] = 12 h, 10 µM, compound concentration 10 uM, replicate 2
[5] = 24 h, 1 µM, compound concentration 1 uM, replicate 1
[6] = 24 h, 1 µM, compound concentration 1 uM, replicate 2
[7] = 24 h, 10 µM, compound concentration 10 uM, replicate 1
[8] = 24 h, 10 µM, compound concentration 10 uM, replicate 2
[9] = 48 h, 10 µM, compound concentration 10 uM, replicate 1
[10] = 48 h, 10 µM, compound concentration 10 uM, replicate 2

In the case of `c1ccc(-c2oc3ncnc(NC[C@@H]4CCCO4)c3c2-c2ccccc2)cc1`, the “Population Apoptotic (%)” value [1] is reported as 68% and 50%, the “Population Fragmented Nuclei (%)” value [1] is reported as 4% and the “Population Healthy Nuclei (%)” value [1] is reported as 86% and 84%. The “Population Mitochondria Different-Phenotype (%)” value [1] was 12% and 18%, the “Population Mitotic Cells (%)” value [1] was 31% and 50% and the “Population Normal (%)” value [1] was 98% and 95%. For the same compound, the “Population Pyknosed Nuclei (%)” value [1] was 9% and 8%, the “Total Cell Count” value [1] was 173 and 152 and the “Population Apoptotic (%)” value [2] was 66% and 25%. The “Population Fragmented Nuclei (%)” value [2] was 6%, the “Population Healthy Nuclei (%)” value [2] was 90% and the “Population Hoechst High Intensity Objects (%)” value [2] was 10% and 18%. For the same compound, the “Population Mitochondria Different-Phenotype (%)” value [2] was 17% and 35%, the “Population Mitotic Cells (%)” value [2] was 33% and 75% and the “Population Normal (%)” value [2] was 89% and 81%. For the same compound, the “Population Pyknosed Nuclei (%)” value [2] was 7% and 4%, the “Total Cell Count” value [2] was 137 and 107 and the “Population Apoptotic (%)” value [3] was 78%. For the same compound, the “Population Fragmented Nuclei (%)” value [3] was 12%, the “Population Healthy Nuclei (%)” value [3] was 64% and the “Population Hoechst High Intensity Objects (%)” value [3] was 10%. For the same compound, the “Population Membrane Permeable-Phenotype (%)” value [3] was 20%, the “Population Mitochondria Different-Phenotype (%)” value [3] was 82% and the “Population Mitotic Cells (%)” value [3] was 21%. For the same compound, the “Population Normal (%)” value [3] was 89%, the “Population Pyknosed Nuclei (%)” value [3] was 22% and the “Population Tubulin-Different-Phenotype (%)” value [3] was 93%. The “Total Cell Count” value [3] was 137, the “Population Apoptotic (%)” value [4] was 87% and the “Population Fragmented Nuclei (%)” value [4] was 14%. The “Population Healthy Nuclei (%)” value [4] was 71%, the “Population Hoechst High Intensity Objects (%)” value [4] was 6% and the “Population Membrane Permeable-Phenotype (%)” value [4] was 34%. The “Population Mitochondria Different-Phenotype (%)” value [4] was 56%, the “Population Mitotic Cells (%)” value [4] was 12% and the “Population Normal (%)” value [4] was 93%. For the same compound, the “Population Pyknosed Nuclei (%)” value [4] was 14%, the “Population Tubulin-Different-Phenotype (%)” value [4] was 95% and the “Total Cell Count” value [4] was 61. The “Population Apoptotic (%)” value [5] was 59% and 70%, the “Population Fragmented Nuclei (%)” value [5] was 6% and the “Population Healthy Nuclei (%)” value [5] was 79% and 90%. The “Population Hoechst High Intensity Objects (%)” value [5] was 2% and 3%, the “Population Mitochondria Different-Phenotype (%)” value [5] was 26% and 22% and the “Population Mitotic Cells (%)” value [5] was 40% and 30%. For the same compound, the “Population Normal (%)” value [5] was 97% and 96%, the “Population Pyknosed Nuclei (%)” value [5] was 13% and 5% and the “Population Tubulin-Different-Phenotype (%)” value [5] was 83%. For the same compound, the “Total Cell Count” value [5] was 198 and 202, the “Population Fragmented Nuclei (%)” value [6] was 4% and 8% and the “Population Healthy Nuclei (%)” value [6] was 77% and 87%. The “Population Hoechst High Intensity Objects (%)” value [6] was 6% and 8%, the “Population Mitochondria Different-Phenotype (%)” value [6] was 19% and 29% and the “Population Normal (%)” value [6] was 93% and 91%. The “Total Cell Count” value [6] was 153 and 143, the “Population Apoptotic (%)” value [7] was 82% and the “Population Fragmented Nuclei (%)” value [7] was 8%. For the same compound, the “Population Healthy Nuclei (%)” value [7] was 68%, the “Population Hoechst High Intensity Objects (%)” value [7] was 12% and the “Population Membrane Permeable-Phenotype (%)” value [7] was 34%. The “Population Mitochondria Different-Phenotype (%)” value [7] was 74%, the “Population Mitotic Cells (%)” value [7] was 17% and the “Population Normal (%)” value [7] was 87%. For the same compound, the “Population Pyknosed Nuclei (%)” value [7] was 23%, the “Population Tubulin-Different-Phenotype (%)” value [7] was 95% and the “Total Cell Count” value [7] was 138. The “Population Apoptotic (%)” value [8] was 100%, the “Population Fragmented Nuclei (%)” value [8] was 14% and the “Population Hoechst High Intensity Objects (%)” value [8] was 10%. The “Population Membrane Permeable-Phenotype (%)” value [8] was 21%, the “Population Mitochondria Different-Phenotype (%)” value [8] was 56% and the “Population Mitotic Cells (%)” value [8] was 0%. The “Population Normal (%)” value [8] was 90%, the “Population Pyknosed Nuclei (%)” value [8] was 16% and the “Population Tubulin-Different-Phenotype (%)” value [8] was 81%. The “Total Cell Count” value [8] was 60, the “Population Apoptotic (%)” value [9] was 70% and the “Population Fragmented Nuclei (%)” value [9] was 15%. For the same compound, the “Population Healthy Nuclei (%)” value [9] was 57%, the “Population Hoechst High Intensity Objects (%)” value [9] was 5% and the “Population Membrane Permeable-Phenotype (%)” value [9] was 41%. For the same compound, the “Population Mitochondria Different-Phenotype (%)” value [9] was 61%, the “Population Mitotic Cells (%)” value [9] was 29% and the “Population Normal (%)” value [9] was 94%. For the same compound, the “Population Pyknosed Nuclei (%)” value [9] was 26%, the “Population Tubulin-Different-Phenotype (%)” value [9] was 89% and the “Total Cell Count” value [9] was 134. The “Population Apoptotic (%)” value [10] was 77%, the “Population Fragmented Nuclei (%)” value [10] was 12% and the “Population Healthy Nuclei (%)” value [10] was 75%. For the same compound, the “Population Hoechst High Intensity Objects (%)” value [10] was 10%, the “Population Membrane Permeable-Phenotype (%)” value [10] was 62% and the “Population Mitochondria Different-Phenotype (%)” value [10] was 27%. For the same compound, the “Population Mitotic Cells (%)” value [10] was 22%, the “Population Normal (%)” value [10] was 90% and the “Population Pyknosed Nuclei (%)” value [10] was 12%. The “Population Tubulin-Different-Phenotype (%)” value [10] was 72% and the “Total Cell Count” value [10] was 80.
